According to ChEMBL document CHEMBL4765319, “Identification of a new series of flavopiridol-like structures as kinase inhibitors with high cytotoxic potency” (Eur J Med Chem, 2020):

Key:
[1] = molecular target: CDK9/cyclin T1 (Homo sapiens) (UniProt O60563+P50750); experiment: Inhibition of human CDK9/cyclin T assessed as residual activity at 1 uM in presence of ATP by ADP-glo luminescent assay relative to control; type: protein-complex assay
How it was run: (§1)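 Human kinases assayed by ADP-Glo luminescence with 10 μM ATP, compound at 10 or 1 μM. Activity is expressed as % of maximal activity relative to a DMSO control, mean n = 2.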

[2] = molecular target: T1, Glycogen synthase kinase-3 beta (Homo sapiens, UniProt P49841); experiment: Inhibition of human GSK3beta assessed as residual activity at 10 uM in presence of ATP by ADP-glo luminescent assay relative to control; how it was run: as §1
Target sequence in this assay (P49841 whole entry, looked up): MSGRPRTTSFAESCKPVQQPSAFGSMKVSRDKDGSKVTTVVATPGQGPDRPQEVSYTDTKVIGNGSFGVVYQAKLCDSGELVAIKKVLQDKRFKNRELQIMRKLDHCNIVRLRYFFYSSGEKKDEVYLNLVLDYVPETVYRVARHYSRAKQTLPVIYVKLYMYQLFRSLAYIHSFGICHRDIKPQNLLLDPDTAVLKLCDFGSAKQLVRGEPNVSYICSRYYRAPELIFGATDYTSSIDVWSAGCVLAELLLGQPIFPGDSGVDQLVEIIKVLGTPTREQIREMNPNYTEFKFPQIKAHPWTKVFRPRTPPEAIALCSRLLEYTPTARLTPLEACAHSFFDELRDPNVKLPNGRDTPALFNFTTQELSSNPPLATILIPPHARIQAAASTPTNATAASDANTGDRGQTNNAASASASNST

[3] = molecular target: T1, Glycogen synthase kinase-3 beta; experiment: Inhibition of human GSK3beta assessed as residual activity at 1 uM in presence of ATP by ADP-glo luminescent assay relative to control; how it was run: as §1
Target sequence in this assay (P49841 whole entry, looked up): as above

[4] = system: Leishmania major; experiment: Inhibition of Leishmania major CK1 assessed as residual activity at 10 uM in presence of ATP by ADP-glo luminescent assay relative to control
[5] = species: Sus scrofa; experiment: Inhibition of porcine CK1delta/epsilon assessed as residual activity at 10 uM in presence of ATP by ADP-glo luminescent assay relative to control
[6] = species: Sus scrofa; experiment: Inhibition of porcine CK1delta/epsilon assessed as residual activity at 1 uM in presence of ATP by ADP-glo luminescent assay relative to control
[7] = species: Sus scrofa; experiment: Inhibition of porcine GSK3alpha/beta assessed as residual activity at 10 uM in presence of ATP by ADP-glo luminescent assay relative to control
How it was run: (§2)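 Porcine brain GSK3α/β, native and affinity-purified. Assayed by ADP-Glo luminescence with 10 μM ATP and 0.010 μg/μl GS-1 peptide substrate. Buffer A: 10 mM MgCl2, 1 mM EGTA, 1 mM DTT, 25 mM Tris-HCl pH 7.5, 50 μg/ml heparin. Compound tested at 10 or 1 μM. Result is % of maximal activity versus DMSO control, mean of n = 2.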

[8] = species: Sus scrofa; experiment: Inhibition of porcine GSK3alpha/beta assessed as residual activity at 1 uM in presence of ATP by ADP-glo luminescent assay relative to control; how it was run: as §2
[9] = molecular target: Cyclin-dependent kinase 5/CDK5 activator 1 (Homo sapiens, UniProt Q00535); experiment: Inhibition of human CDK5/p25 in presence of ATP by ADP-glo luminescent assay; type: protein-complex assay
How it was run: (§3)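 Human kinases tested over roughly 0.0003–10 μM by ADP-Glo luminescence with 10 μM ATP, in duplicate. IC50 is taken from dose-response curves.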

[10] = molecular target: CDK9/cyclin T1 (Homo sapiens, UniProt P50750); experiment: Inhibition of human CDK9/cyclin T in presence of ATP by ADP-glo luminescent assay; type: protein-complex assay; how it was run: as §3
[11] = molecular target: T1, Glycogen synthase kinase-3 beta; experiment: Inhibition of human GSK3beta in presence of ATP by ADP-glo luminescent assay; how it was run: as §3
Target sequence in this assay (P49841 whole entry): as the sequence (P49841 whole entry, looked up) above

[12] = system: K562; experiment: Cell cycle arrest in human K562 cells assessed as accumulation at G2/M phase at 50 nM after 24 hrs by propidium iodide staining-based flow cytometric analysis (reference value: 12.9 %); type: functional
[13] = system: K562; experiment: Cell cycle arrest in human K562 cells assessed as accumulation at G2/M phase at 100 nM after 24 hrs by propidium iodide staining-based flow cytometric analysis (reference value: 12.9 %); type: functional
[14] = system: HCT-116; experiment: Cell cycle arrest in human HCT-116 cells assessed as accumulation at G0/G1 phase at 100 nM after 24 hrs by propidium iodide staining-based flow cytometric analysis (reference value: 20.9 %); type: functional
[15] = system: HCT-116; experiment: Cell cycle arrest in human HCT-116 cells assessed as accumulation at G0/G1 phase at 200 nM after 24 hrs by propidium iodide staining-based flow cytometric analysis (reference value: 20.9 %); type: functional
[16] = system: HCT-116; experiment: Cell cycle arrest in human HCT-116 cells assessed as accumulation at G0/G1 phase at 500 nM after 24 hrs by propidium iodide staining-based flow cytometric analysis (reference value: 20.9 %); type: functional
[17] = system: HCT-116; experiment: Cell cycle arrest in human HCT-116 cells assessed as accumulation at S phase at 500 nM after 24 hrs by propidium iodide staining-based flow cytometric analysis (reference value: 47.6 %); type: functional
[18] = system: HCT-116; experiment: Cell cycle arrest in human HCT-116 cells assessed as accumulation at G2/M phase at 200 nM after 24 hrs by propidium iodide staining-based flow cytometric analysis (reference value: 31.5 %); type: functional
[19] = system: HCT-116; experiment: Cell cycle arrest in human HCT-116 cells assessed as accumulation at G2/M phase at 500 nM after 24 hrs by propidium iodide staining-based flow cytometric analysis (reference value: 31.5 %); type: functional
[20] = Inhibition of human CDK10/cyclin M by ADP-Glo assay
[21] = molecular target: T1, Glycogen synthase kinase-3 beta; experiment: Potency index, ratio of flavopiridol IC50 to test compound IC50 for human GSK3beta in presence of ATP by ADP-glo luminescent assay
Target sequence in this assay (P49841 whole entry, looked up): as above

[22] = system: HCT-116; experiment: Cell cycle arrest in human HCT-116 cells assessed as increase in accumulation at G2/M phase after 24 hrs by propidium iodide staining-based flow cytometric analysis; type: functional; details: dose 100-500 nM
[23] = system: PC-3; experiment: Antiproliferative activity against human PC-3 cells assessed as reduction in cell viability incubated for 72 hrs by CellTiter-Blue fluorescence assay; details: PC-3, 72 h
[24] = system: SK-OV-3; experiment: Antiproliferative activity against human SKOV3 cells assessed as reduction in cell viability incubated for 72 hrs by CellTiter-Blue fluorescence assay; details: SK-OV-3, 72 h
[25] = system: MIA PaCa-2; experiment: Antiproliferative activity against human MIA PaCa-2 cells assessed as reduction in cell viability incubated for 72 hrs by CellTiter-Blue fluorescence assay; details: MIA PaCa-2, 72 h

Cyclin-dependent kinase 5/CDK5 activator 1, sequence (Q00535 whole entry): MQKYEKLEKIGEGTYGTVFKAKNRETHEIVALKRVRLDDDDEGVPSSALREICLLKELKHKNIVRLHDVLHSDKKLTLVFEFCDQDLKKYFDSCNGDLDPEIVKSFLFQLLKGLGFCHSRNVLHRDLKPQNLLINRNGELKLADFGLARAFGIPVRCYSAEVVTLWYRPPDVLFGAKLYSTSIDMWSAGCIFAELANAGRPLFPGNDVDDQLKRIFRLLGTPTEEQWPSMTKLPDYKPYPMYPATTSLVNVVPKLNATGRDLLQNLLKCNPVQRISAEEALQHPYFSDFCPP
Cyclin-dependent kinase 5/CDK5 activator 1, sequence (Q15078 whole entry, further chain): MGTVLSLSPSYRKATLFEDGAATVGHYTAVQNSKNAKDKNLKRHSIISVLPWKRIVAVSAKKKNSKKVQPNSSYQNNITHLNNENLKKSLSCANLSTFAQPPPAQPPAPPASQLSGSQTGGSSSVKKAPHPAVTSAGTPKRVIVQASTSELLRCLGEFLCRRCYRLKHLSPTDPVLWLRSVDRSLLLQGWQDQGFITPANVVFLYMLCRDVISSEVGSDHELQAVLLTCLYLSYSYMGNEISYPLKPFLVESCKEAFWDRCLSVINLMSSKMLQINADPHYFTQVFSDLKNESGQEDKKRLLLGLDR
CDK9/cyclin T1, sequence (O60563 whole entry): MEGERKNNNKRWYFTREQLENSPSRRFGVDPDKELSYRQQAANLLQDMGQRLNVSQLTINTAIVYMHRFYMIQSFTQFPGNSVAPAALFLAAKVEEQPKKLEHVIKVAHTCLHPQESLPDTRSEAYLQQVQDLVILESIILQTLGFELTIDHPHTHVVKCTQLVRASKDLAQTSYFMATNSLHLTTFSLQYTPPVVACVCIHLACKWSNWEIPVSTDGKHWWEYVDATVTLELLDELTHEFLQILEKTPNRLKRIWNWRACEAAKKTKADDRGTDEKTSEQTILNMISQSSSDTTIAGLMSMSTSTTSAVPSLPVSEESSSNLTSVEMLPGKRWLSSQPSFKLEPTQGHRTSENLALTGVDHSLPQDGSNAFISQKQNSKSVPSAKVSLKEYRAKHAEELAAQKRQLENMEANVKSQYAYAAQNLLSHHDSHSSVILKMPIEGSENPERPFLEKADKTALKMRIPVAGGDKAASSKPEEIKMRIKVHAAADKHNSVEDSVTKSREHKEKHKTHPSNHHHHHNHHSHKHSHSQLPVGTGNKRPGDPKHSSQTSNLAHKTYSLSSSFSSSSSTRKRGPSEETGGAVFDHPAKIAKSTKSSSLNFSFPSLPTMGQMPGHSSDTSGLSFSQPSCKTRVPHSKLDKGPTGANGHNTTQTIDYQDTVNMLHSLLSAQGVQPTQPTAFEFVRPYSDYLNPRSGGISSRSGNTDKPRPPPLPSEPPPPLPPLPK
CDK9/cyclin T1, sequence (P50750 whole entry): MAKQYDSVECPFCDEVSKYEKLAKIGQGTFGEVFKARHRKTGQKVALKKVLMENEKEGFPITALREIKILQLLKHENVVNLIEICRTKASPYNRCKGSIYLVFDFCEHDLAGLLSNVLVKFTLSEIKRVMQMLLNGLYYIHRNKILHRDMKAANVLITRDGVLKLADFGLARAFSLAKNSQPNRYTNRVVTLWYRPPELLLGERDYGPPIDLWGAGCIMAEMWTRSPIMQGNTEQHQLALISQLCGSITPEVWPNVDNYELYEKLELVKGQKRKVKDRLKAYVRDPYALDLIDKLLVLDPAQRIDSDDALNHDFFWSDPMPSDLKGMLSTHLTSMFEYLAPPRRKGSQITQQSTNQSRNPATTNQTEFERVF

Activity [1]: 1%
Activity [2]: 2%
Activity [3]: 12%
Activity [4]: 38%
Activity [5]: 62%
Activity [6]: 90%
Activity [7]: 10%
Activity [8]: 31%
IC50 [9]: 1090 nM
IC50 [10]: 64 nM
IC50 [11]: 59 nM
IC50 [20]: 149 nM
Ratio IC50 [21]: 20
IC50 [23]: 85 nM
IC50 [24]: 94 nM
IC50 [25]: 52.9 nM
Compound: CN1CC=C(c2c(O)cc(O)c3c(=O)cc(-c4ccc(Sc5nc6ccccc6n5C)cc4Cl)oc23)CC1
Activity [12]: 22.7%
Activity [13]: 28.7%
Activity [14]: 20.6%
Activity [15]: 26%
Activity [16]: 34.8%
Activity [17]: 25.1%
Activity [18]: 30.9%
Activity [19]: 40%
Activity [22]: Dose-dependent effect
